Values after ≈ are worked out from the molar mass of the structure shown.
Tests used:
[1] = tested on: Pseudomonas aeruginosa; experiment: Antibacterial activity against Pseudomonas aeruginosa ATTC 27853 after 16 to 18 hrs by serial plate dilution method; assay type: functional; details: ATCC27853
Summary of the method: (§1)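 MIC by broth serial dilution: compound serially diluted in Mueller-Hinton broth, tubes adjusted to […] with phosphate buffer. Standardized bacterial suspension inoculated, incubated 16-18 h at 37 °C. MIC read as the lowest concentration with no visible growth.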

[2] = tested on: Aspergillus flavus; experiment: Antifungal activity against Aspergillus flavus NCIM No.524 assessed as zone of inhibition by serial plate dilution method; assay type: functional
Summary of the method: (§2)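 Sabouraud agar (peptone, D-glucose, agar; pH 5.7), 20 ml per dish, lawned with a saline spore suspension from a loopful of fungus. Excess decanted, plates dried 1 h at 37 °C. Wells punched and compounds in DMSO added, DMSO as control. Triplicate plates, 37 °C for 3-4 days; inhibition-zone diameter measured.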

[3] = tested on: Aspergillus fumigatus; experiment: Antifungal activity against Aspergillus fumigatus NCIM No.902 assessed as zone of inhibition by serial plate dilution method; assay type: functional; summary of the method: as §2
[4] = tested on: Bacillus subtilis; experiment: Antibacterial activity against Bacillus subtilis assessed as zone of inhibition after 16 to 18 hrs by serial plate dilution method; assay type: functional
Summary of the method: (§3)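 Agar well diffusion: 20 ml agar per dish seeded with bacterial suspension, excess decanted, dishes held 1 h at 37 °C. Wells punched, compounds in DMSO added at their MIC levels, DMSO wells as control. Zone of inhibition measured.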

[5] = tested on: Staphylococcus aureus; experiment: Antibacterial activity against Staphylococcus aureus ATTC 25923 after 16 to 18 hrs by serial plate dilution method; assay type: functional; summary of the method: as §1
[6] = tested on: Staphylococcus aureus; experiment: Antibacterial activity against Staphylococcus aureus ATTC 25923 assessed as zone of inhibition after 16 to 18 hrs by serial plate dilution method; assay type: functional; summary of the method: as §3
[7] = tested on: Talaromyces marneffei; experiment: Antifungal activity against Penicillium marneffei assessed as zone of inhibition by serial plate dilution method; assay type: functional; summary of the method: as §2
[8] = tested on: Trichophyton mentagrophytes; experiment: Antifungal activity against Trichophyton mentagrophytes assessed as zone of inhibition by serial plate dilution method; assay type: functional; summary of the method: as §2
[9] = tested on: Escherichia coli; experiment: Antibacterial activity against Escherichia coli ATTC 25922 after 16 to 18 hrs by serial plate dilution method; assay type: functional; details: ATCC25922; summary of the method: as §1
[10] = tested on: Talaromyces marneffei; experiment: Antifungal activity against Penicillium marneffei by serial plate dilution method; assay type: functional
[11] = tested on: Pseudomonas aeruginosa; experiment: Antibacterial activity against Pseudomonas aeruginosa ATTC 27853 assessed as zone of inhibition after 16 to 18 hrs by serial plate dilution method; assay type: functional, ATCC27853; summary of the method: as §3
[12] = tested on: Bacillus subtilis; experiment: Antibacterial activity against Bacillus subtilis after 16 to 18 hrs by serial plate dilution method; assay type: functional; summary of the method: as §1
[13] = tested on: Trichophyton mentagrophytes; experiment: Antifungal activity against Trichophyton mentagrophytes by serial plate dilution method; assay type: functional
[14] = tested on: Aspergillus flavus; experiment: Antifungal activity against Aspergillus flavus NCIM No.524 by serial plate dilution method; assay type: functional
[15] = tested on: Aspergillus fumigatus; experiment: Antifungal activity against Aspergillus fumigatus NCIM No.902 by serial plate dilution method; assay type: functional
[16] = tested on: Escherichia coli; experiment: Antibacterial activity against Escherichia coli ATTC 25922 assessed as zone of inhibition after 16 to 18 hrs by serial plate dilution method; assay type: functional, ATCC25922; summary of the method: as §3

SMILES	MIC [1]	inhibition zone (IZ) [2]	inhibition zone (IZ) [3]	inhibition zone (IZ) [4]	MIC [5]	inhibition zone (IZ) [6]	inhibition zone (IZ) [7]	inhibition zone (IZ) [8]	MIC [9]	MIC [10]	inhibition zone (IZ) [11]	MIC [12]	MIC [13]	MIC [14]	MIC [15]	inhibition zone (IZ) [16]
CSc1ccc(-c2csc(-c3cc(Cl)cc(Cl)c3Cl)n2)cc1	6.25 µg/mL (≈ 16.2 µM)	11 mm	11 mm	16 mm	6.25 µg/mL (≈ 16.2 µM)	16 mm	<10 mm	11 mm	6.25 µg/mL (≈ 16.2 µM)	25 µg/mL (≈ 64.6 µM)	16 mm	6.25 µg/mL (≈ 16.2 µM)	12.5 µg/mL (≈ 32.3 µM)	12.5 µg/mL (≈ 32.3 µM)	12.5 µg/mL (≈ 32.3 µM)	16 mm
Clc1cc(Cl)c(Cl)c(-c2nc(-c3ccc(-c4ccccc4)cc3)cs2)c1	12.5 µg/mL (≈ 30 µM)	16 mm	16 mm	11 mm	12.5 µg/mL (≈ 30 µM)	11 mm	16 mm	16 mm	25 µg/mL (≈ 60 µM)	6.25 µg/mL (≈ 15 µM)	11 mm	12.5 µg/mL (≈ 30 µM)	6.25 µg/mL (≈ 15 µM)	6.25 µg/mL (≈ 15 µM)	6.25 µg/mL (≈ 15 µM)	<10 mm
Cc1cc(C)nc(SCc2csc(-c3cc(Cl)cc(Cl)c3Cl)n2)n1	6.25 µg/mL (≈ 15 µM)	16 mm	<10 mm	16 mm	6.25 µg/mL (≈ 15 µM)	16 mm	16 mm	<10 mm	6.25 µg/mL (≈ 15 µM)	6.25 µg/mL (≈ 15 µM)	16 mm	6.25 µg/mL (≈ 15 µM)	25 µg/mL (≈ 60 µM)	6.25 µg/mL (≈ 15 µM)	25 µg/mL (≈ 60 µM)	16 mm
NC(=O)c1cc(-c2csc(N/N=C/c3cc(Cl)cc(Cl)c3Cl)n2)ccc1O	6.25 µg/mL (≈ 14.1 µM)	11 mm	11 mm	16 mm	6.25 µg/mL (≈ 14.1 µM)	16 mm	11 mm	11 mm	6.25 µg/mL (≈ 14.1 µM)	12.5 µg/mL (≈ 28.3 µM)	16 mm	6.25 µg/mL (≈ 14.1 µM)	12.5 µg/mL (≈ 28.3 µM)	12.5 µg/mL (≈ 28.3 µM)	12.5 µg/mL (≈ 28.3 µM)	16 mm
Clc1ccc(-c2csc(-c3cc(Cl)cc(Cl)c3Cl)n2)cc1	6.25 µg/mL (≈ 16.7 µM)	<10 mm	16 mm	<10 mm	12.5 µg/mL (≈ 33.3 µM)	11 mm	<10 mm	16 mm	6.25 µg/mL (≈ 16.7 µM)	25 µg/mL (≈ 66.6 µM)	16 mm	25 µg/mL (≈ 66.6 µM)	6.25 µg/mL (≈ 16.7 µM)	25 µg/mL (≈ 66.6 µM)	6.25 µg/mL (≈ 16.7 µM)	16 mm
CN1CCN(Cc2csc(-c3cc(Cl)cc(Cl)c3Cl)n2)CC1	6.25 µg/mL (≈ 16.6 µM)	<10 mm	16 mm	16 mm	6.25 µg/mL (≈ 16.6 µM)	16 mm	<10 mm	16 mm	6.25 µg/mL (≈ 16.6 µM)	25 µg/mL (≈ 66.4 µM)	16 mm	6.25 µg/mL (≈ 16.6 µM)	6.25 µg/mL (≈ 16.6 µM)	25 µg/mL (≈ 66.4 µM)	6.25 µg/mL (≈ 16.6 µM)	16 mm
Clc1cc(Cl)c(Cl)c(/C=N/Nc2nc(-c3cccnc3)cs2)c1	12.5 µg/mL (≈ 32.6 µM)	16 mm	16 mm	10 mm	25 µg/mL (≈ 65.2 µM)	<10 mm	16 mm	16 mm	12.5 µg/mL (≈ 32.6 µM)	6.25 µg/mL (≈ 16.3 µM)	11 mm	12.5 µg/mL (≈ 32.6 µM)	6.25 µg/mL (≈ 16.3 µM)	6.25 µg/mL (≈ 16.3 µM)	6.25 µg/mL (≈ 16.3 µM)	11 mm
COc1ccc(-c2csc(-c3cc(Cl)cc(Cl)c3Cl)n2)cc1	12.5 µg/mL (≈ 33.7 µM)	<10 mm	<10 mm	11 mm	12.5 µg/mL (≈ 33.7 µM)	11 mm	<10 mm	<10 mm	6.25 µg/mL (≈ 16.9 µM)	25 µg/mL (≈ 67.4 µM)	11 mm	12.5 µg/mL (≈ 33.7 µM)	25 µg/mL (≈ 67.4 µM)	25 µg/mL (≈ 67.4 µM)	25 µg/mL (≈ 67.4 µM)	16 mm
Clc1cc(Cl)c(Cl)c(-c2nc(CN3CCCCC3)cs2)c1	12.5 µg/mL (≈ 34.6 µM)	<10 mm	<10 mm	16 mm	6.25 µg/mL (≈ 17.3 µM)	16 mm	<10 mm	<10 mm	25 µg/mL (≈ 69.1 µM)	25 µg/mL (≈ 69.1 µM)	11 mm	6.25 µg/mL (≈ 17.3 µM)	25 µg/mL (≈ 69.1 µM)	25 µg/mL (≈ 69.1 µM)	25 µg/mL (≈ 69.1 µM)	<10 mm
CSc1ccc(-c2csc(N/N=C/c3cc(Cl)cc(Cl)c3Cl)n2)cc1	6.25 µg/mL (≈ 14.6 µM)	<10 mm	16 mm	16 mm	6.25 µg/mL (≈ 14.6 µM)	16 mm	<10 mm	16 mm	6.25 µg/mL (≈ 14.6 µM)	25 µg/mL (≈ 58.3 µM)	16 mm	6.25 µg/mL (≈ 14.6 µM)	6.25 µg/mL (≈ 14.6 µM)	25 µg/mL (≈ 58.3 µM)	6.25 µg/mL (≈ 14.6 µM)	16 mm
Cc1cc(C2CCCCC2)n(O)c(=O)c1.NCCO [CICLOPIROX OLAMINE]	–	16 mm	16 mm	–	–	–	16 mm	16 mm	–	6.25 µg/mL	–	–	6.25 µg/mL	6.25 µg/mL	6.25 µg/mL	–
O=C(O)c1cn(C2CC2)c2cc(N3CCNCC3)c(F)cc2c1=O [CIPROFLOXACIN]	–	–	–	21 mm	–	16 mm	–	–	–	–	16 mm	1.56 µg/mL (≈ 4.71 µM)	–	–	–	16 mm

From ChEMBL document CHEMBL1149778, “Synthesis of some novel 2,4-disubstituted thiazoles as possible antimicrobial agents” (2008)
